PMI act: activators of human PMI, primary screen, biochemical, fluorescence intensity, near-Km mannose 6-phosphate. activation factor at 20 µM. purified human PMI, coupled resazurin fluorescence, 20 min; active compounds read high; 1 = vehicle control, 0 substrate-free wells. actives 0.005% (n = 190,000). Mannose-6-phosphate isomerase (Homo sapiens), P34949;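 active = activation factor of 2 or more at 20 µM, relative to plate controls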
L major viab: Leishmania major promastigote growth inhibition, primary screen; Leishmania major promastigotes, resazurin fluorescence viability; inhibition, % at 10 µM; actives 9% (n = 200,000); in the data active = inhibition above about 50%;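 note: promastigotes grown with compound for 44 hours at 28 °C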
WT yeast gro inh: growth inhibition of WT strain, primary screen, mitochondrial fusion inhibitor project, WT and mutant strains, chemical genetic. actives 2.1% (n = 190,000). mitochondrial fusion phenotypic screen. inhibition, % at 10 µM. AID 1362, 2008; in the data active = inhibition above about 58%; tested in S. cerevisiae
m-calpain inh: inhibitors of pig calpain II, primary screen, biochemical, fluorogenic peptide substrate, 1536-well. purified calpain II, 30 min. inhibition, % at 16 µM. actives 0.37% (n = 220,000). AID 1236, 2008;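 active = inhibition above about 50%, limit read from the data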
Rad51 HR inh: human RAD51 strand exchange inhibitors, primary screen, biochemical, fluorescence; hRad51 DNA strand exchange, fluorescence dequenching; actives 0.085% (n = 200,000); AID 1385, 2008; DNA repair protein RAD51 homolog 1 (Homo sapiens), Q06609; inhibition, % at 10 µM;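 active = inhibition above 40% at the single screening dose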
Target sequence (Q06609 whole entry, looked up): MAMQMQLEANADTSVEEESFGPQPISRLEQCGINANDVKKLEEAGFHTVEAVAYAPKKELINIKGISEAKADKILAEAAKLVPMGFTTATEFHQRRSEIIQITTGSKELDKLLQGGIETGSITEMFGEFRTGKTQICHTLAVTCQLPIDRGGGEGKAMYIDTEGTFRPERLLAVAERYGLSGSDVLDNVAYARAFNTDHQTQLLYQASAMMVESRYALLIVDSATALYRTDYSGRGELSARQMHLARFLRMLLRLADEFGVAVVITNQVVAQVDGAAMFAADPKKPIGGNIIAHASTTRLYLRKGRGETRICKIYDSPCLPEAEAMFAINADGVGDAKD
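material = hRad51 filaments on single-stranded DNA | reagent = Donor/quencher-labelled 47-bp dsDNA substrate | compound = 10 µM final, single point | schedule = strand-exchange reaction 15 min at room temperature | measured by = fluorescein emission 520 nm, excitation 485 nm | read-out basis = % inhibition versus plate control and blank means | benchmarks = plate controls and plate blanks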
PMI act satM6P: human PMI activators, high substrate, primary screen, biochemical, fluorescence intensity, near-saturating mannose 6-phosphate; AID 1216, 2008; actives 0.34% (n = 190,000); activation factor at 20 µM; coupled PMI enzyme assay, resazurin fluorescence, 20 min; active compounds read high; 1 = untreated enzyme, 0 = substrate-free blank;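 active = activation factor of 2 or more at 20 µM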
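Material: human phosphomannose isomerase with PGI, G6PDH, diaphorase coupling enzymes / Reagent: Man-6-P substrate 1.0 mM / Dosing: single compound dose of 20 µM, 1% DMSO final / Incubation: enzyme reaction with compound 20 min at room temperature / Signal: resorufin fluorescence (Ex 544/Em 590 nm) from resazurin via diaphorase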
Each line names hits and unclear results; the compound was inactive in the other large screens. An excerpt weighted towards active compounds, which were near 9.8% of everything screened.

O=C1Nc2ccc(Br)cc2C12NNc1ccccc1O2 (stereo not drawn)	L major viab 73, WT yeast gro inh 88
O=C(O)c1ccc2c(c1)C(=O)N(c1cccc(S(=O)(=O)Nc3cccc(C(F)(F)F)c3)c1)C2=O	none
CCN1CCN(c2nc(-c3ccncc3)nc3ccccc23)CC1	L major viab 100 (no result: Rad51 HR inh)
O=C(Nc1ccc(N2CCOCC2)cc1)c1nc2ccccc2s1	none (no result: PMI act, L major viab, WT yeast gro inh, PMI act satM6P)
Cc1cccc(C2CC3(CC(C)(C)NC(=S)N3)Oc3cc(O)ccc32)c1 (stereo not drawn)	none (no result: PMI act, PMI act satM6P)
CC1=CC(=O)C(C(C)C)=C/C1=N/OC(=O)c1cccc([N+](=O)[O-])c1	L major viab 100
COc1cccc(NC(=O)c2oc3ccccc3c2NC(C)=O)c1	Rad51 HR inh 112
Cc1ccc2nc(Cl)c3cc(C(=O)N(CCN(C)C)Cc4ccco4)sc3c2c1	L major viab 65.4
CC(=O)Nc1ccc(S(=O)(=O)NCC(=O)OCC(=O)N2CCc3ccccc32)cc1	WT yeast gro inh 62
C=CCC(C(=O)OC)(C(=O)OC)c1ccc([N+](=O)[O-])cc1[N+](=O)[O-]	none
Cc1cc(C(C)(C)C)ccc1OCCCCN1CCCC1	L major viab 99.3
Cc1nn(-c2ccccc2)c(-c2ccccc2[N+](=O)[O-])c1C(=O)O	none (no result: PMI act, L major viab, WT yeast gro inh, PMI act satM6P)
CCC(=O)Nc1ccc(C(=O)Nc2cccnc2)cc1	none
O=C(Nc1cc(C(F)(F)F)ccc1N1CCOCC1)c1ccc(Cl)nc1	L major viab 100
O=C(Cn1c(=O)c(=O)n(Cc2ccccc2)c2ccc(Cl)cc21)Nc1ccc(F)cc1F	none (no result: Rad51 HR inh)
Cc1csc2c(N3CCN(C(=O)Nc4ccccc4)CC3)ncnc12	none (no result: PMI act, L major viab, WT yeast gro inh, Rad51 HR inh, PMI act satM6P)
O=C(c1ccco1)N1CCN(S(=O)(=O)Cc2ccccc2Cl)CC1	none (no result: Rad51 HR inh)
COc1ccc(C(=O)c2ccc(CC(=O)O)s2)cc1	PMI act satM6P 2.4
Cc1[nH]n(-c2ccccc2)c(=O)c1C1(C(F)(F)F)C(=O)N(c2ccc(F)cc2)C2=C1C(=O)CC(C)(C)C2 (stereo not drawn)	none
CC(c1cccs1)N(Cc1ccco1)C(=O)Nc1ccc(Cl)c(Cl)c1 (stereo not drawn)	WT yeast gro inh 64.3
Cn1c(CN2CCCC2)nc2cc(NS(=O)(=O)c3ccccc3)ccc21	none
O=C(/C=C/c1ccccc1)c1ccccc1	none
Fc1ccc(N2CCN(c3nc(CN4CCOCC4)nc4scc(-c5ccccc5)c34)CC2)cc1	L major viab 67, WT yeast gro inh 78
CCOc1ccc(NC(=S)Nc2cc(C)[nH]n2)cc1	none (no result: Rad51 HR inh)
Cc1nnc(N(C)C(=O)c2ccncc2)s1	none
COc1ccccc1CNC(=O)c1ccc(-c2ccccc2C(F)(F)F)o1	WT yeast gro inh 64.1
COCCN(C(=O)CCl)C(C(=O)NC1CCCCC1)c1ccccc1C (stereo not drawn)	L major viab 99
COc1ccc(-c2cc(C(=O)O)c3sc(N4CCCCC4)nc3n2)cc1OC	L major viab 52
CCn1c2ccccc2c2cc(NC(=O)c3ccccc3[N+](=O)[O-])ccc21	none
CCOc1ccc(NC(=O)N(C2CCCCC2)C(C)c2cccnc2)cc1 (stereo not drawn)	L major viab 87

Screens deposited in PubChem by several laboratories.
